Drawing on ChEMBL document CHEMBL2321836, “Discovery of novel Trypanosoma brucei phosphodiesterase B1 inhibitors by virtual screening against the unliganded TbrPDEB1 crystal structure” (J Med Chem, 2013), this text covers Ratio IC50 and IC50 for six compounds.

Assay [1] in a line: Selectivity ratio of IC50 for Trypanosoma brucei PDEB1 to IC50 for human PDE4B.
The target in assay [2] is 3',5'-cyclic-AMP phosphodiesterase 4B (Homo sapiens, UniProt Q07343). Description: Inhibition of human full length PDE4B expressed in insect SF21 cells using cAMP as substrate by scintillation proximity assay. Put shortly: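 Full-length enzyme harvested by sonication of supernatants of overexpressing Sf21 cells. Scintillation proximity assay with 0.5 μM cAMP substrate. Enzyme level set so that <20% of cAMP was consumed. Blanks used denatured protein. Run in at least duplicate. IC50 obtained by a one-site competitive binding fit, with curves assumed to plateau at 100% inhibition.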
Chain of 3',5'-cyclic-AMP phosphodiesterase 4B (Q07343 whole entry): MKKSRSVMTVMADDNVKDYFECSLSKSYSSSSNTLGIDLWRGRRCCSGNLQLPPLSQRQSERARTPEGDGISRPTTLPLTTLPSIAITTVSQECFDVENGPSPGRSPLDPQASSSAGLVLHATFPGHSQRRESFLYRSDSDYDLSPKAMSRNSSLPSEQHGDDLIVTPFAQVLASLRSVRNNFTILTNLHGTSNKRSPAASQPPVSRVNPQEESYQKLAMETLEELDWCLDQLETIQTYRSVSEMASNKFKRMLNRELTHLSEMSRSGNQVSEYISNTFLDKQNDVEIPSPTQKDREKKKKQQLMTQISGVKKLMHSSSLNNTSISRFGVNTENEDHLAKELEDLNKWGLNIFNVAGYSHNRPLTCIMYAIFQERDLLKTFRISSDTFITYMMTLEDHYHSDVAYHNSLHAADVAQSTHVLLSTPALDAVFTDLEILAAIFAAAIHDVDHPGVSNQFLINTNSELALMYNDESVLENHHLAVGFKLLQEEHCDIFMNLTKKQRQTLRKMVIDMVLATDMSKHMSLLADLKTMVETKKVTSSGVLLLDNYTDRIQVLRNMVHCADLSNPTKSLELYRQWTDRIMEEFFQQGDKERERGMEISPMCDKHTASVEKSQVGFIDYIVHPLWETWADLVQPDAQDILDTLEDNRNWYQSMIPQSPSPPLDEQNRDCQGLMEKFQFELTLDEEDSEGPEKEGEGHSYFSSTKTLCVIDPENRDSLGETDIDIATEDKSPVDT
A general note: SPA uses beads or plates that emit light when radiolabelled molecules are held near them.

Assay [3] addresses T1, Class 1 phosphodiesterase PDEB1 (Trypanosoma brucei, UniProt Q8WQX9).
T1 sequence (Q8WQX9 whole entry): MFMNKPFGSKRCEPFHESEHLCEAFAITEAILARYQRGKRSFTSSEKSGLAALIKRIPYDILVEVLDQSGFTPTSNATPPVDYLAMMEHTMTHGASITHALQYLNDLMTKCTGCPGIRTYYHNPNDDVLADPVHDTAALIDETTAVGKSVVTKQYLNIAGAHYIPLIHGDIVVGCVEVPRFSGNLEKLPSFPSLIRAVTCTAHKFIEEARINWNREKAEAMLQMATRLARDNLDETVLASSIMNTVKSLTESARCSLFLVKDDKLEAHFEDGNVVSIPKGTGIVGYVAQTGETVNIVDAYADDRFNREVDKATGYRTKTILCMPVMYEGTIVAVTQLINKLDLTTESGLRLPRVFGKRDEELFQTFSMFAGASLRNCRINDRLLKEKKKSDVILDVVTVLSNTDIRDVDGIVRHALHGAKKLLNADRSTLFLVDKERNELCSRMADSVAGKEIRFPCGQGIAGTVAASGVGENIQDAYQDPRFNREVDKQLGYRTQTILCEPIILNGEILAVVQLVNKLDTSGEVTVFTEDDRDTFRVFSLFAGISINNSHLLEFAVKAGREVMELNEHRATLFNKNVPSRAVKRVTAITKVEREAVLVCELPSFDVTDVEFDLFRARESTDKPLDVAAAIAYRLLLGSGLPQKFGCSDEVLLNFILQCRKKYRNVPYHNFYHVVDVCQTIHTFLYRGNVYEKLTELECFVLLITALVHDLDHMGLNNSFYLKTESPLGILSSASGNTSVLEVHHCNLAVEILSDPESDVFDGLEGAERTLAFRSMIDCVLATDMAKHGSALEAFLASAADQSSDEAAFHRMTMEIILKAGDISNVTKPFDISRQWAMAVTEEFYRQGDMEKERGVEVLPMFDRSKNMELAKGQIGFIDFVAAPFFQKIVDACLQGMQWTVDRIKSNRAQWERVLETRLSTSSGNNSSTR
The assay can be described thus: Inhibition of Trypanosoma brucei full length PDEB1 expressed in insect SF21 cells using cAMP as substrate by scintillation proximity assay. Put shortly: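 Full-length enzyme harvested by sonication of supernatants of overexpressing Sf21 cells. Scintillation proximity assay with 0.5 μM cAMP substrate. Enzyme level set so that <20% of cAMP was consumed. Blanks used denatured protein. Run in at least duplicate.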

By IC50 is commonly meant the concentration needed to halve the response being measured. Turning to `O=C1c2cccc3cccc(c23)C(=O)N1CCCC(=O)N(Cc1ccco1)C1CC1`, in assay [1], the Ratio IC50 amounted to 2.6. Further, the IC50 in assay [2] came to 16 µM; in assay [3] it was 41 µM.

Regarding `CCCn1c(=O)n(C)c(=O)c2c(SCC(=O)c3ccc(Cl)cc3)nc(CC(C)C)nc21`, in assay [1], the Ratio IC50 was 0.4. Besides, the IC50 in assay [2] came out at 26 µM; in assay [3], 10 µM.

Turning to `Cc1cc(SCC(=O)c2ccc(O)c(O)c2)n2nc(C)c(-c3ccccc3)c2n1`, the figures for the IC50 in assay [2] and in assay [3] were 5 µM and 13 µM, respectively.

As to `O=C(CCCSc1ncnc2sc(-c3ccccc3)cc12)N1CCOCC1`, the IC50 in assay [2] turned out to be 14 µM; in assay [3], 12 µM.

On to `O=C(CCc1nc2ccccc2n(CCc2ccccc2)c1=O)N1CCCCC1`, for which the Ratio IC50 in assay [1] was 3.6. Moreover, the IC50 in assay [2] amounted to 15 µM; in assay [3] it was 54 µM.

`O=C(NCc1ccc(Cn2cncn2)cc1)c1ccc2[nH]c3c(c2c1)CCCC3`: the IC50 in assay [2] came to 68 µM; in assay [3] it was 75 µM.
